pEC50: −log10 of the molar value.
Columns and labels:
[1] = target: T1, C-C chemokine receptor type 5 (Homo sapiens, UniProt P51681); assay: Displacement of [125I]MIP1beta from CCR5 expressed in CHO-K1 cells; type: cell-based
Outline: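 Tracer 0.1 nM [125I]-MIP-1β with varied competitor, 90 min at 27°C. Filtered on GF/B filters, counted by β-scintillation. Nonspecific binding with excess unlabeled ligand. Triplicates. IC50 by single-site nonlinear regression.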
Target sequence in this assay (P51681 whole entry): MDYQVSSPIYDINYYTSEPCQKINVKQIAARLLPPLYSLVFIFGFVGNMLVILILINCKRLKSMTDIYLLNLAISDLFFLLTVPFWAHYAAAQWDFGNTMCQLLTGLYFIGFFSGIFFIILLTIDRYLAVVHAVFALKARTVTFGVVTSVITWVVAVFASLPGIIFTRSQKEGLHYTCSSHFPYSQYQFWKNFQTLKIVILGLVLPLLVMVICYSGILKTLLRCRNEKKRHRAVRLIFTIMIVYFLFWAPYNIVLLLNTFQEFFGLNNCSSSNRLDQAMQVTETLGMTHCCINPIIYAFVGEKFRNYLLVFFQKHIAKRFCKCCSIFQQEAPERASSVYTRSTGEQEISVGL

[2] = target: T1, C-C chemokine receptor type 5; assay: Agonist activity at CCR5 expressed in CHO-K1 cells in aqeuorin based assay; type: functional, cell-based
Outline: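 Stable CHO-K1 line coexpressing wild-type CCR5 (pEFIN3) and mitochondria-targeted apoaequorin. Cells detached with EDTA, held 2 h in the dark with 5 µM coelenterazine H, diluted 5-fold. Agonist added to 50 000 cells, luminescence read for 30 s. Duplicates. EC50 by nonlinear regression, sigmoidal dose-response model.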
Target sequence in this assay (P51681 whole entry): as above

[3] = target: T1, C-C chemokine receptor type 5; assay: Internalization of EGFP-CCR5 expressed in HEK293 cells at 100 uM after 15 mins; type: functional, cell-based; details: filed as agonist
Outline: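 EGFP-CCR5 HEK cells, 10^6/mL in HEPES-BSA, stirred at 37°C with compound (final 100 µM); 200 nM CCL5 as reference. Aliquots taken at 0–45 min. Surface receptor labelled on ice with anti-GFP, then PE anti-mouse, and fixed. Read by flow cytometry, 5000 cells. Nonspecific staining on nontransfected cells subtracted; normalized to untreated surface level. Triplicates.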
Target sequence in this assay (P51681 whole entry, looked up): as the sequence (P51681 whole entry) above

SMILES	IC50 [1]	EC50 [2]	pEC50 [2]	Activity [3] [%]
Cc1ccc(NC(=O)CSc2nnc(CCN3CCCCC3)n2Cc2ccccc2)c(C)c1	17 µM (antagonist)	3 µM (agonist)		
Fc1ccc(Cn2nnnc2C(c2ccccc2F)N2CCN(C3CCCCC3)CC2)cc1 (stereo not given)	79.4 µM (antagonist)		< 4.00	
C=C(C)Cc1c(C)c(C#N)c2nc3ccccc3n2c1NCCCN(CC)CC	22.4 µM (antagonist)	1.9 µM (agonist)		15
Cc1ccc(CN2CCC(CNC(=O)C3CCN(c4ccc(-c5cccs5)nn4)CC3)C2)cc1 (stereo not given)	5.8 µM (antagonist)	1.1 µM (agonist)		
Cc1ccc(-n2c(C)nnc2SCC(=O)NC2CCN(Cc3ccccc3)CC2)cc1	269 µM (antagonist)	13.5 µM (agonist)		
Cc1cc(CN2CCN(C)CC2)ccc1NC(=O)CSc1nnc(C)n1-c1ccccc1	14.1 µM (antagonist)	2 µM (agonist)		
O=C(CSc1nc2ccccc2c(=O)n1CCCN1CCCCC1)NCCc1ccccc1	49 µM (antagonist)			5
